Results on nine molecules are retold here after ChEMBL document CHEMBL1150337, “Lavendamycin antitumor agents: structure-based design, synthesis, and NAD(P)H:quinone oxidoreductase 1 (NQO1) model validation with molecular docking and biological studies” (J Med Chem, 2008).

As a reminder, the IC50 is the concentration at which inhibition is half-maximal. The low end stands for greater potency in that assay, the high end for weaker potency in that assay.

Bounds are passed on as bounds.

Experiment [1] relates to BE-NQ. Description: Cytotoxicity against human BE-NQ cells expressing human NQO1 after 4 to 5 days by MTT assay. Type of experiment: functional, cell-based. The method, boiled down:
(§1)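 Cells in MEM with Earle's salts, 10% FBS, 37 °C, 5% CO2. Seeded at 10000 cells/mL, attached overnight (16 h). Analogue in medium for 2 h, then fresh medium for 4–5 days. MTT (50 µg) added for 4 h, formazan dissolved in DMSO, absorbance read at 560 nm. IC50 (50% of control survival) taken from semilog plots of percent control vs concentration.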
(Formazan colour is commonly taken as a measure of viable cells.)

The target of experiment [2] is NAD(P)H dehydrogenase [quinone] 1 (Homo sapiens) (UniProt P15559). The experiment is described as follows: Activity of human recombinant NQO1 assessed as reduction of cytochrome c per mg of protein by spectrophotometric assay. The method, boiled down:
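Cytochrome c reduction followed at 550 nm as initial rates. Mix: cytochrome c 70 µm, NADH 1 mM, recombinant human NQO1 (0.1–3 µg) and lavendamycin analogue 25 µm in 1 mL Tris-HCl 25 mM pH 7.4 with 0.7 mg/mL BSA and 0.1% Tween-20. At least triplicate.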

The next experiment concerns BE. The experiment is described as follows: Cytotoxicity against NQO1 deficient human BE cells after 4 to 5 days by MTT assay. It counts as functional, cell-based. The method, boiled down: as §1
Experiment [3] has as its system BE-NQ. Description: Selectivity ratio of IC50 for NQO1 deficient human BE cells to IC50 for human BE-NQ cells expressing NQO1. Type of experiment: functional. The method, boiled down:
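Ratio of MTT-derived IC50 in NQO1-deficient BE cells to IC50 in NQO1-transfected BE-NQ cells. IC50 was read from semilog plots of percent of control vs concentration.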

NAD(P)H dehydrogenase [quinone] 1 (Homo sapiens), sequence (P15559 whole entry): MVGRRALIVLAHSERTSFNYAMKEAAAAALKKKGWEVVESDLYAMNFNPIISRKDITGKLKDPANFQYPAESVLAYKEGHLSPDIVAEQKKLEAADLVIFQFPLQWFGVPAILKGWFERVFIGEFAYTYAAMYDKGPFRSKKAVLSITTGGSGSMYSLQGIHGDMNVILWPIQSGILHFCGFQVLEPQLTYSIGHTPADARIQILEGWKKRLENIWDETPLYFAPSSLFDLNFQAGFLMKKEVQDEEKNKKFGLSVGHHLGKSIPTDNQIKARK

Take `CCCC(=O)NC1=CC(=O)c2ccc(-c3nc(C(=O)OCCC(C)C)cc4c3[nH]c3ccccc34)nc2C1=O`: the concentration for half-maximal inhibition (IC50) with BE-NQ [1] and with BE was over 50 µM in each case. Further, the Activity in experiment [2] came out at 3.4 µmol/min/mg.

Consider `CCCCCCCCOC(=O)c1cc2c([nH]c3ccccc32)c(-c2ccc3c(n2)C(=O)C(N)=CC3=O)n1`, for which the “Ratio IC50” value in the experiment with BE-NQ [3] is recorded as 10.

As to `CCCCNC(=O)c1cc2c([nH]c3ccccc32)c(-c2ccc3c(n2)C(=O)C(NC(C)=O)=CC3=O)n1`, the values for the IC50 in the experiment on BE-NQ [1] and in the experiment with BE were 1.7 µM and 50 µM, respectively. In experiment [2], the Activity came out at 143 µmol/min/mg. In addition, the “Ratio IC50” value in the experiment on BE-NQ [3] is 30.

In the case of `COC(=O)c1[nH]c(-c2ccc3c(n2)C(=O)C(=N)C=C3O)c2nc3ccccc3c-2c1C`, the “Ratio IC50” value with BE-NQ [3] stood at 9.

Take `NC1=CC(=O)c2ccc(-c3[nH]c(CO)cc4c5ccccc5nc3-4)nc2C1=O`: the “Ratio IC50” value with BE-NQ [3] was determined as 11.

`COC(=O)c1cc2c([nH]c3ccccc32)c(-c2ccc3c(n2)C(=O)C(NC(=O)c2ccco2)=CC3=O)n1`: the IC50 was determined as 47 µM in the experiment with BE-NQ [1] and 49 µM with BE. In addition, the Activity in experiment [2] was 7 µmol/min/mg. Further, in the experiment with BE-NQ [3], the “Ratio IC50” value is listed as 1.

Consider `CCC(C)NC(=O)c1cc2c([nH]c3ccccc32)c(-c2ccc3c(n2)C(=O)C(NC(C)=O)=CC3=O)n1` (configuration not stated), for which the IC50 with BE-NQ [1] and with BE was over 50 µM each time. Also, the Activity in experiment [2] is 4.9 µmol/min/mg.

Regarding `NC1=CC(=O)c2ccc(-c3nc(C(=O)OCCO)cc4c3[nH]c3ccccc34)nc2C1=O`, the results for the IC50 in the experiment on BE-NQ [1] and with BE were 0.5 µM and 3.3 µM, respectively. In addition, in experiment [2], the Activity is 60 µmol/min/mg. For the same molecule, in the experiment with BE-NQ [3], the “Ratio IC50” value is listed as 7.

Regarding `N=C1C=C(O)c2ccc(-c3nc(C(N)=O)cc4c3[nH]c3ccccc34)nc2C1=O`, the “Ratio IC50” value in the experiment on BE-NQ [3] is 9.
